Reference: ChEMBL document CHEMBL4673221, “Furanoflavones pongapin and lanceolatin B blocks the cell cycle and induce senescence in CYP1A1-overexpressing breast cancer cells” (Bioorg Med Chem, 2018)
The source made the active and inactive calls. The rule behind the calls is not given here.

What was measured:
Cytochrome P450 1A1 [1] = target: T1, Cytochrome P450 1A1 (Homo sapiens, UniProt P04798); test: Inhibition of human CYP1A1 expressed in human HEK293 cells using 7-ethoxyresorufin as substrate preincubated for 30 mins followed by substrate additon and measured after 60 mins by fluorescence based assay; assay type: cell-based
T1 sequence (P04798 whole entry): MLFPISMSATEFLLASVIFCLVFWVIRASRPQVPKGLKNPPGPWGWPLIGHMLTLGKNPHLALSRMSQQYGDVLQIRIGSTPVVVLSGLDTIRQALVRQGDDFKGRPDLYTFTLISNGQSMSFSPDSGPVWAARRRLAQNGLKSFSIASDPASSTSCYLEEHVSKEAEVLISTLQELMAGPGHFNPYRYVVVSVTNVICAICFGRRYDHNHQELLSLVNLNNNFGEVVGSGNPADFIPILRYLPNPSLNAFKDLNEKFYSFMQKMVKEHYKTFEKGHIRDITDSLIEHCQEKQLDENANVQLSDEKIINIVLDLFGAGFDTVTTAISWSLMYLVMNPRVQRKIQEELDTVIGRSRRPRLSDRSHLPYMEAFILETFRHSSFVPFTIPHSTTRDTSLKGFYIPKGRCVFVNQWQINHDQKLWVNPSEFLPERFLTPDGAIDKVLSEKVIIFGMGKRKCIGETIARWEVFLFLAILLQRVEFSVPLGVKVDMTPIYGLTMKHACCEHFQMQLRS
Method in brief: (§1)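 The assay used live recombinant human HEK293 cells grown in suspension, each cell line expressing a single CYP (CYP1A1 or CYP1B1). Percent inhibition was read at 10 μM, and IC50 values were determined. Values are mean ± SD of three independent experiments. Alpha-naphthoflavone served as the reference inhibitor.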

Cytochrome P450 1B1 [2] = target: T2, Cytochrome P450 1B1 (Homo sapiens, UniProt Q16678); test: Inhibition of human CYP1B1 expressed in sacchrosomes using 7-ethoxyresorufin as substrate by fluorescence based assay; assay type: ADME
T2 sequence (Q16678 whole entry): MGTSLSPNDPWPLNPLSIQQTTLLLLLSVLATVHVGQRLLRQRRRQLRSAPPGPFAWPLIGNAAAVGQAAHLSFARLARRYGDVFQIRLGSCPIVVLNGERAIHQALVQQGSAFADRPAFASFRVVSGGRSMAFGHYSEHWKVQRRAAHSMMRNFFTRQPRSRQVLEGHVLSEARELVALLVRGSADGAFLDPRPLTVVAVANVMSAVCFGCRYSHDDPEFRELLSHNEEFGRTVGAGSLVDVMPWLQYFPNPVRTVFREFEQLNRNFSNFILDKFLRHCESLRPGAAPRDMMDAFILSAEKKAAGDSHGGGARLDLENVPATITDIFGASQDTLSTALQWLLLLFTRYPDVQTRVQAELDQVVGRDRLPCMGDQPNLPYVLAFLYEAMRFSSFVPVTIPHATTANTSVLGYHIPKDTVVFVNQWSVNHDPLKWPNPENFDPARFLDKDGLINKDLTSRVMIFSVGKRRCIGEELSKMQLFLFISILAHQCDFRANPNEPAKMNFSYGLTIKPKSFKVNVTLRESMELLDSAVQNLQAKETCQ
Method in brief: (§2)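 Enzymes were microsomal preparations isolated from recombinant baker's yeast (Sacchrosomes). Compounds were screened at 10 μM for percent inhibition, and IC50 values were also determined. Values are mean ± SD of three independent experiments. Alpha-naphthoflavone served as the positive control.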

Cytochrome P450 1B1 [3] = target: T2, Cytochrome P450 1B1; test: Inhibition of human CYP1B1 expressed in human HEK293 cells using 7-ethoxyresorufin as substrate preincubated for 30 mins followed by substrate additon and measured after 60 mins by fluorescence based assay; assay type: ADME, cell-based; method in brief: as §1
Cytochrome P450 1A1 [4] = target: T1, Cytochrome P450 1A1; test: Inhibition of human CYP1A1 expressed in HEK293 cells assessed as reduction in CYP1A1 mediated […] induced-toxicity by measuring EC50 at 3 times of IC50 concentration by MTT assay relative to control; assay type: cell-based; design: scale not given: the % may be the effect or the level left
Method in brief: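 Adherent HEK293 cells transfected with pcDNA3.1/hCYP1A1 were exposed to B[a]P over 0.05–100 µM, with inhibitor at 3x its IC50 from the suspension HEK293-CYP1A1 assay. The EC50 of B[a]P for cell growth inhibition was derived. Cells transfected with empty plasmid were used for comparison. Values are mean and SD of three independent experiments.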

Cytochrome P450 1A1 [5] = target: T1, Cytochrome P450 1A1; test: Inhibition of human CYP1A1 expressed in sacchrosomes using 7-ethoxyresorufin as substrate by fluorescence based assay; method in brief: as §2
CYP1A1 [6] = target: T3, CYP1A1 (Homo sapiens, UniProt P04798); test: Inhibition of human CYP1A1 expressed in sacchrosomes at 10 uM using 7-ethoxyresorufin as substrate by fluorescence based assay relative to control; conditions: sacchrosomes expressing human CYP1A1, probe 7-ethoxyresorufin; method in brief: as §2
T3 sequence (P04798 whole entry): T1 sequence (P04798 whole entry)

CYP1A1 [7] = target: T3, CYP1A1; test: Inhibition of human CYP1A1 expressed in human HEK293 cells at 10 uM using 7-ethoxyresorufin as substrate preincubated for 30 mins followed by substrate additon and measured after 60 mins by fluorescence based assay relative to control; assay type: cell-based; conditions: HEK293 cells expressing human CYP1A1, probe 7-ethoxyresorufin, time 90 min; method in brief: as §1
MCF7 [8] = test: Induction of cell cycle arrest in human MCF7 over expressing CYP1A cells assessed as accumulation at G2/M phase incubated for 24 hrs by PI staining based flow cytometric analysis (reference value: 22.6%); assay type: functional
MCF7 [9] = test: Induction of cell cycle arrest in human MCF7 over expressing CYP1A cells assessed as accumulation at S phase incubated for 24 hrs by PI staining based flow cytometric analysis (reference value: 20.1%); assay type: functional
MCF7 [10] = test: Cell cycle arrest in human MCF-7 cells over expressing CYP1A1 assessed as down regulation of CyclinD1 after 24 hrs by western blotting assay; assay type: functional, cell-based
Method in brief: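 Cyclin D1 was detected by Western blot, with β-tubulin as loading control. Untreated cells served as control.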

MCF7 [11] = test: Induction of cell cycle arrest in human MCF7 over expressing CYP1A cells assessed as accumulation at G0/G1 phase incubated for 24 hrs by PI staining based flow cytometric analysis (Rvb =54.3 %); assay type: functional
MCF7 [12] = test: Antiproliferative activity against human MCF-7 cells overexpressing CYP1A1 assessed as reduction in cell viability; assay type: functional, cell-based
Method in brief: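 MCF-7 cells transfected with pcDNA3.1/CYP1A1 and selected in G418 (1 mg/mL, then […]) to give the stable MCF7-1A1 line. CYP1A1 expression was confirmed by Western blot and 7-ethoxyresorufin enzyme assay. The line was subcloned repeatedly. The reported value is the EC50 for inhibition of proliferation.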

Row | IC50 (Cytochrome P450 1A1 [1]) [µM] | IC50 (Cytochrome P450 1B1 [2]) [µM] | IC50 (Cytochrome P450 1B1 [3]) [µM] | IC50 (Cytochrome P450 1A1 [5]) [µM] | inhibition at 10 µM (CYP1A1 [6]) [%] | inhibition at 1 h, 10 µM (CYP1A1 [7]) [%] | EC50 (MCF7 [12]) [µM] | SMILES | Activity (Cytochrome P450 1A1 [4]) [%] | Activity (MCF7 [8]) [%] | Activity (MCF7 [9]) [%] | Activity (MCF7 [10]) | Activity (MCF7 [11]) [%]
1 | – | – | – | – | 31.6 | – | – | COc1c(-c2cc(-c3ccccc3)nn2-c2ccccc2[N+](=O)[O-])ccc2occc12 | – | – | – | – | –
2 | 0.48 | 0.6 | 1.5 | 0.28 | – | – | – | COc1c(C(=O)/C=C(\O)c2ccc3c(c2)OCO3)ccc2occc12 [OVALITENONE] | – | – | – | – | –
3 | 0.49 | > 20 | 5.7 | 0.28 | > 70 | > 84 | – | COc1c(-c2cc(-c3ccccc3)n(-c3ccc(C#N)cc3)n2)ccc2occc12 | 91 | – | – | – | –
4 | 6.4 | 3.4 | 6.8 | 8.2 | – | – | – | O=c1cc(-c2ccc3c(c2)OCO3)oc2c1ccc1occc12 [PONGAGLABRONE] | – | – | – | – | –

The remaining lines, values behind:

Row | SMILES | IC50 (Cytochrome P450 1A1 [1]) [µM] | IC50 (Cytochrome P450 1B1 [2]) [µM] | IC50 (Cytochrome P450 1B1 [3]) [µM] | IC50 (Cytochrome P450 1A1 [5]) [µM] | inhibition at 10 µM (CYP1A1 [6]) [%] | inhibition at 1 h, 10 µM (CYP1A1 [7]) [%] | EC50 (MCF7 [12]) [µM] | Activity (Cytochrome P450 1A1 [4]) [%] | Activity (MCF7 [8]) [%] | Activity (MCF7 [9]) [%] | Activity (MCF7 [10]) | Activity (MCF7 [11]) [%]
5 | COc1c(C(=O)/C=C(\O)c2ccccc2)ccc2occc12 [PONGAMOL] | 4.4 | 3.9 | 4.5 | 2.4 | – | – | – | 73 | – | – | – | –
6 | O=c1cc(-c2cccc(O)c2)oc2c1ccc1occc12 | 0.24 | 3.8 | 1.2 | 0.69 | – | – | – | – | – | – | – | –
7 | COc1c(-c2cc(-c3ccccc3)nn2-c2ccc(C#N)cc2)ccc2occc12 | 8.6 | 6.2 | 25.5 | 6.8 | > 70 | > 84 | – | – | – | – | – | –
8 | COc1c(-c2ccccc2)oc2c(ccc3occc32)c1=O [KARANJIN] | 0.03 | 4.1 | 0.03 | 2.7 | – | – | – | – | – | – | – | –
9 | O=c1cc(-c2ccccc2)oc2c1ccc1ccccc12 [ALPHA-NAPHTHOFLAVONE] | – | – | – | – | – | – | > 20 | – | 20.5 | 24.1 | Active | 55.4
